# Assay outcomes: PubChem BioAssay, several laboratories
# GRIN3A LBD mod – modulates the human NR3A ligand-binding domain; AID 1259313; Tm shift relative to glycine control, % at 25 µM; NR3A LBD differential scanning fluorimetry, Tm shift; 0% = protein alone, 100% = glycine-bound protein; hit rate 2.5% among 340,000;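 active = melting temperature shift of at least 10% of the positive control shift, at one fixed dose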
# T cruzi repl – blocks replication of Trypanosoma cruzi; T. cruzi beta-gal in NIH3T3, luminescence, 90 h; inhibition, % (concentration not given with the values); hit rate 1.4% among 300,000; AID 1885;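 active = mean inhibition across valid replicates above about 55%, limit read from the data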;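 note: signal also drops with host cell toxicity which is not excluded here; 0% = plate median of DMSO wells and 100% = zero luminescence signal; higher percent means less beta-gal luminescence so fewer parasites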
#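 System: Mouse NIH/3T3 fibroblasts infected with β-gal-expressing T. cruzi Tulahuen C4 | Quantity: NIH/3T3 cells, 5,000 per well | Reagent: 5000 reporter trypomastigotes per well | Dosing: Compound pinned at 50 nL/well, DMSO | Schedule: 3 h host attachment, then at least 90 h co-culture | Detection: GalScreen luminescence, 60 min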
# CSC inhib – blocks cancer stem cells | cancer stem cell-like cells viability, luminescence | hit rate 1.1% among 300,000 | inhibition, % at 7.5 µM; in the data active = inhibition above about 75%; tested in HMLE shEcad cells
# Beta cell apopt – beta cell apoptosis inhibition. INS-1E cytokine-induced death, ATP luminescence, 48 h; percent of positive-control rescue, neutral wells zero. protection from apoptosis, % (test concentration not listed). hit rate 0.8% among 300,000. AID 435005;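 active = Every replicate reaches about 75%, or at least half do and their mean reaches it too, limit read from the data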;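 note: 0% = cytokine-treated negative control wells and 100% = positive control rescue; higher means more ATP so stronger rescue from cytokine killing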
# PREPL inh – inhibitors of human prolyl oligopeptidase-like enzyme PREPL; hit rate 0.68% among 320,000; Q4J6C6; inhibition, % at 5.96 µM; recombinant PREPL, fluorescence polarization activity-based probe; AID 2751; in the data active = inhibition above about 43%;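 note: 0% = enzyme with DMSO and 100% = wells lacking enzyme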
# Target sequence (Q4J6C6 whole entry, looked up): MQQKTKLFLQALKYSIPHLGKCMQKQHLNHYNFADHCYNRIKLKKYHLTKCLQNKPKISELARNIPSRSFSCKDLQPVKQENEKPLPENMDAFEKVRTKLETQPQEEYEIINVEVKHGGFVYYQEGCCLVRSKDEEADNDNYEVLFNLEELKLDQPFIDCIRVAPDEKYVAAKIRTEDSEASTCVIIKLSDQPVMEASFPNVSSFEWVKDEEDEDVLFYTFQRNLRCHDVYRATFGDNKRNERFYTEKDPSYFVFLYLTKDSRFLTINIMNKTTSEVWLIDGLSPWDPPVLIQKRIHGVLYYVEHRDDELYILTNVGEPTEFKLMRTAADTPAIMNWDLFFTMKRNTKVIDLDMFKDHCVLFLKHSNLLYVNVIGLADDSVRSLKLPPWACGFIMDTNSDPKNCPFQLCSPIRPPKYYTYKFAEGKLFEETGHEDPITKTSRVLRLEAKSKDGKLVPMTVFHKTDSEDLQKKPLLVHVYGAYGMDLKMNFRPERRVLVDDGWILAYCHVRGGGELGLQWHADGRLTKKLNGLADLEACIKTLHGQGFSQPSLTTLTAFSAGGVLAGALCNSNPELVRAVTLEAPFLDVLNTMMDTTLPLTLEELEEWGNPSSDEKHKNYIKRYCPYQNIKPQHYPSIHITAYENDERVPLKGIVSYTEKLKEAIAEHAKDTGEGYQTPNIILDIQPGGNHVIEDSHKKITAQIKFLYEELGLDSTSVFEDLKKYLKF
# CHOP inhibitor – inhibitors of CHOP induction in ER stress response | hit rate 3.8% among 220,000 | AID 2732 | inhibition, % at 10 µM | CHO-K1 CHOP-promoter luciferase, tunicamycin-induced, 15-18 h;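 active = compounds that reduced the stress-induced luciferase reporter signal by more than about 70% of percent inhibition, limit read from the data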;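 note: 0% = tunicamycin plus vehicle and 100% = wells without tunicamycin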
# The depositor's hits bear a star; / = not tested or not shown. The list is not random: actives were taken first. Their share in the collection is about 6.7%.
SMILES,GRIN3A LBD mod,T cruzi repl,CSC inhib,Beta cell apopt,PREPL inh,CHOP inhibitor
Cc1ccc(C(=O)Nc2cccc3ccccc23)cc1,-1.7,-16.9,-4.5,/,4.0,/
CC1CN(c2nc3c(c(=O)n(Cc4ccc(Cl)cc4)c(=O)n3C)n2C)CC(C)O1 (centres undefined),-3.1,-17.0,-10.0,11.4,14.7,23.2
O=S(=O)(c1ccc(Cl)cc1)N1CCN(C(=S)NCC2CCCO2)CC1 (centres undefined),11.1*,13.4,-9.2,-10.9,-5.2,/
CN(C)CCCNS(=O)(=O)c1ccc(N2CCC(c3ccc(Cl)cc3)=N2)cc1,/,72.4*,112.3*,11.9,70.3*,/
Cc1cc(Cl)ccc1OCC(=O)NNC(=O)C1CCN(c2ncnc3sc(C)c(C)c23)CC1,-3.5,/,6.2,-0.2,-18.7,/
CCCc1nn(C)c(C(=O)Nc2cccc3ccccc23)c1Cl,11.9*,-12.3,-17.2,3.8,20.8,23.9
CN(C)CCCN(C(=O)c1ccc(S(=O)(=O)N2CCc3ccccc32)cc1)c1nc2ccc(F)cc2s1,-2.3,44.0,-4.2,-7.2,-7.3,/
O=C(CCN1CCN(c2ccccc2)CC1)N/N=C/c1ccc([N+](=O)[O-])o1,-1.2,95.5*,-8.8,-5.7,30.8,3.7
CC(C)(C)C1CCc2[nH]c3ccccc3c(=O)c2C1 (centres undefined),-1.7,59.1*,13.4,10.1,6.3,-21.0
COc1cc(C(=O)Oc2c(CN3CCOCC3)cc(Cl)c3cccnc23)cc(OC)c1OC,-2.1,30.3,20.3,92.9*,14.0,28.5
N#CC(C(=O)Nc1ccc(Cl)c(Cl)c1)=C1Nc2ccccc2N1,3.6,15.9,18.9,14.2,14.5,72.9*
CC(=O)N1CCc2cc(S(=O)(=O)NC(CC(C)C)C(=O)Nc3ccc4c(c3)OCCO4)ccc21 (centres undefined),-1.5,/,7.8,/,-4.6,-11.2
Cc1nc(SCc2cccc(F)c2)[nH]c(=O)c1C#N,12.7*,1.3,-2.2,-3.0,-17.5,1.2
N#Cc1c(-c2ccccc2)nc(SCC(=O)N2c3ccccc3Sc3ccccc32)[nH]c1=O,-8.0,7.2,54.1,-3.5,-18.4,16.0
CCCCNc1c(-c2ccc(SC3CCCCC3)c(OC)c2)nc2ccc(C)cn12,-9.9,/,101.2*,18.6,29.5,/
Cc1ccc(S(=O)(=O)Nc2ccc(C(OC(=O)c3ccccc3[N+](=O)[O-])(C(F)(F)F)C(F)(F)F)cc2)cc1,3.9,19.1,107.0*,110.0*,-3.8,75.9*
CC(C)CCN(C(=O)Nc1ccccc1)C(C)c1cccs1 (centres undefined),-5.5,-8.7,-1.8,1.5,1.1,3.8
COCc1ccc(C(=O)N2CCCC(Nc3ccc(C(C)C)cc3)C2)o1 (centres undefined),1.9,-1.8,0.0,-2.1,9.5,/
CCOC(=O)c1cc(CC)sc1NC(=O)COC,-0.1,/,-16.7,1.8,1.1,43.6
O=C(N/N=C/c1cccc([N+](=O)[O-])c1)c1cc(-c2ccc3c(c2)OCO3)n[nH]1,29.2*,15.3,10.8,49.6,7.6,-22.3
Cn1c(-c2ccccc2)cc2c3no[n+]([O-])c3ccc21,-16.7,73.3*,107.6*,106.1*,7.8,/
Cc1ccc(C2=NNC(=O)C(c3ccc(Cl)cc3)C2)cc1 (centres undefined),-2.9,2.3,2.3,-22.1,-58.1,95.8*
Cc1ccc(O)c(-c2cc(C(=O)Nc3cccnc3)[nH]n2)c1,28.8*,-24.6,5.8,-3.7,4.9,-4.5
Cc1ccc2nc(-c3ccccc3)cc(C(=O)Nc3cccnc3)c2c1,-4.8,/,-8.1,3.4,3.5,/
C=CCNC(=S)N/N=C/c1ccc(-c2cccc([N+](=O)[O-])c2)o1,-3.1,9.7,30.1,6.1,1.1,36.4
SMILES,GRIN3A LBD mod,T cruzi repl,CSC inhib,Beta cell apopt,PREPL inh,CHOP inhibitor
COc1ccc(C(=O)COC(=O)c2cccc(-n3cnnn3)c2)c(OC)c1,-4.4,-13.2,1.0,6.2,10.7,/
CCOC(=O)N1CCN(CCC(=O)Nc2cccc(C)c2)CC1,-3.2,-18.5,-2.9,-4.3,2.4,/
C/C(CCC(C)C)=N\Nc1cc(C)c2ccccc2n1,-2.2,33.6,0.6,-3.2,1.8,37.5
Oc1ccc(N2CCN(CC(O)c3ccccc3)CC2)cc1 (centres undefined),32.3*,-10.1,35.0,-3.4,6.8,/
COc1c(C(CC(C)C)OC(C)=O)ccc2c1C(=O)OCc1cc(C)cc(O)c1O2 (centres undefined),0.8,5.7,-14.2,/,-5.0,71.9*
O=S(=O)(NC1c2cccc3cccc(c23)C1Sc1ncccn1)c1ccccc1 (centres undefined),-5.6,24.0,/,/,-21.6,-6.3
COC(=O)c1ccccc1NC(=O)c1ccc2c(c1)OCCCO2,2.2,23.6,-9.2,-1.7,-13.1,/
O=c1cc(-c2ccc(O)cc2)oc2ccc3ccccc3c12,24.5*,/,89.9*,45.2,2.0,/
Oc1ccc(-c2nc3ccc4ccccc4c3c3c2CCC3)cc1O,13.1*,8.6,108.6*,-2.7,16.3,34.1
COc1ccc(OC)c(NC(=O)c2nc(S(=O)(=O)Cc3ccccc3)ncc2Cl)c1,3.2,10.0,105.9*,80.4*,23.6,/
Cc1nn(-c2ccccc2)c(N2CCCC2)c1/C=N/NC(=O)c1cc(-c2ccccc2)nc2ccccc12,-1.7,62.7*,20.5,8.5,9.2,34.8
O=C(CC1SC(=NC2CCCCC2)NC1=O)Nc1ccccc1 (centres undefined),-1.2,11.2,-5.8,-11.4,-7.0,29.1
CC(C)CC(=O)Nc1ccc2c(c1)nc(CCN1CCOCC1)n2C,0.4,-10.0,-3.8,-5.6,-2.9,/
CC1(C)CC[C@]2(C(=O)O)[C@H](O)C[C@]3(C)C(=CCC4[C@@]5(C)C[C@H](O)[C@H](O)[C@@](C)(CO)C5CC[C@]43C)[C@@H]2C1 (some centres undefined),-1.8,-4.1,-4.4,-3.1,9.6,/
O=C(Nc1cccc(Cl)c1)c1ccc(F)c(S(=O)(=O)NCc2ccc3c(c2)OCO3)c1,12.8*,-3.6,35.5,44.8,-18.2,-10.8
CN(CC(O)COc1ccc2ccccc2c1)C1CCCCC1 (centres undefined),0.1,19.5,-8.7,6.8,19.2,/
CC1CC(C)CN(c2ncc3c(n2)CC(c2ccccc2Cl)CC3=O)C1 (centres undefined),-0.4,32.3,83.7*,9.2,19.0,54.8
COC(=O)c1nc(NC(=S)NC(=O)c2cccs2)sc1C,-0.3,-15.4,-8.5,1.0,2.7,/
Cc1ccc(S(=O)(=O)N(C)C)cc1NC(=O)c1cc(=O)c2ccccc2o1,-1.2,-12.1,-9.0,-2.4,-0.7,/
CCOC(=O)c1cc2sc(C)cc2n1CC(=O)Nc1cccc(C)c1C,-1.3,25.3,22.6,3.7,0.7,73.5*
O=C(Nc1cnn(Cc2ccc(Cl)cc2Cl)c1)c1cc(-c2cccs2)on1,-3.0,47.6,17.1,15.2,1.4,57.5
CC(C)Oc1ccc(CCNC(=O)CC2C(=O)NCCN2C)cc1 (centres undefined),0.3,10.3,0.4,-3.7,-1.6,9.7
COc1cc(C(=O)Oc2c(OC)cc(C(=S)N3CCOCC3)cc2OC)cc(OC)c1OC,0.2,7.5,-21.0,-11.6,-8.2,/
COc1cccc(C(Nc2ccccn2)c2c(NC(=O)c3ccco3)sc(C)c2C)c1 (centres undefined),-2.8,59.2*,18.8,/,-1.0,19.4
